This passage reports Activity results from ChEMBL document CHEMBL1153633, “Synthesis and biological activity of alpha-galactosyl ceramide KRN7000 and galactosyl (alpha1-->2) galactosyl ceramide” (Bioorg Med Chem Lett, 2009).

Common to all, as to type: functional, cell-based
For test [1], the system named is RAW. Description: Activation of mouse DN32 cells in co-cultured with CD1d-transfected RAW cells assessed as IL-2 release after 16 hrs by ELISA. In outline: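 Mouse iNKT hybridoma DN32 (5×10^4) co-cultured with 5×10^4 RAW cells, CD1d-transfected or untransfected, across a range of lipid concentrations; supernatant cytokines measured by ELISA at 16 h.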
In general terms: An ELISA detects its analyte on a solid surface through an enzyme-linked reagent.

Test [2] relates to RAW. Description: Activation of mouse DN32 cells co-cultured with CD1d-transfected RAW cells assessed as IL-2 release at 100 ng/ml fixed and then pulsed for 3 hrs measured after 16 hrs by ELISA. The gist of the method: (§1)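 CD1d-transfected RAW cells were handled in one of two orders. In one, they were pulsed with 100 ng/ml lipid for 3 h, washed, then fixed with glutaraldehyde. In the other, they were fixed first, then pulsed for 3 h. 10^5 APC were co-cultured with 10^5 iNKT hybridoma cells for 16 h, and supernatant cytokines were measured by ELISA.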

Test [3] can be described thus: Activation of human BM2a.3 cells co-cultured with CD1d-expressing U937 cells assessed as IFN-gamma release after 16 hrs by ELISA. The following applies: U-937. The gist of the method:
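Human iNKT clone BM2a.3 (2.5×10^4) co-cultured with 2.5×10^4 U937 cells and a range of lipid concentrations; cytokines in culture supernatants measured by ELISA after 16 h.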

The next test relates to DN32. Description: Activation of mouse DN32 cells in co-cultured with plate bound antigen presenting cell free CD1d-FC fusion protein assessed as IL-2 release after 16 hrs by ELISA. In outline: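 Plate-bound murine recombinant CD1d-Fc fusion protein loaded with lipid for 16 h, then washed; 5×10^4 iNKT hybridoma cells added per well, with no APC. Cytokines in culture supernatants measured by ELISA.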

For test [4], the system named is RAW. The test can be described thus: Activation of mouse DN32 cells co-cultured with CD1d-transfected RAW cells assessed as IL-2 release at 100 ng/ml pulsed for 3 hrs and then fixed measured after 16 hrs by ELISA. In outline: as §1

SMILES strings stand for the structures. Active and inactive are the calls of the source. The rule behind the calls is not given here.

As for `CCCCCCCCCCCCCCCCCCCCCCCCCC(=O)N[C@@H](CO[C@H]1O[C@H](CO)[C@H](O)[C@H](O)[C@H]1O)[C@H](O)[C@H](O)CCCCCCCCCCCCCC`, the result (with RAW [1]; in the test on RAW [2]; in test [3]; in the test on DN32; in the test with RAW [4]) was Active.
As to `CCCCCCCCCCCCCCCCCCCCCCCCCC(=O)N[C@@H](CO[C@H]1O[C@H](CO)[C@H](O)[C@H](O)[C@H]1O[C@H]1O[C@H](CO)[C@H](O)[C@H](O)[C@H]1O)[C@H](O)[C@H](O)CCCCCCCCCCCCCC`, the result (in the test with RAW [1]; in test [3]; with RAW [4]) was Active. Besides, the outcome in the test with RAW [2] and in the test with DN32 was inactive.
